Test results: ChEMBL document CHEMBL3621200, “Toward the discovery of dual HCMV-VZV inhibitors: Synthesis, structure activity relationship analysis, and cytotoxicity studies of long chained 2-uracil-3-yl-N-(4-phenoxyphenyl)acetamides” (Bioorg Med Chem, 2015)
Active and inactive are the calls of the source. The calls are words filed in the database; no cut-off is given here.

tested on: Feline coronavirus; assay: Antiviral activity against Feline coronavirus; format: functional, organism-based; settings: not given

Compound	inhibition
O=C(Cn1c(=O)ccn(CCCCCOc2ccc(Br)cc2)c1=O)Nc1ccccc1	inactive
O=C(Cn1c(=O)ccn(CCCCCCc2ccccc2)c1=O)Nc1ccc(Oc2ccccc2)cc1	inactive
O=C(Cn1c(=O)ccn(CCCCCOc2ccc(Br)cc2)c1=O)Nc1ccc(OCc2ccccc2)cc1	inactive

tested on: Coxsackievirus B4; assay: Antiviral activity against Human coxsackievirus B4; format: functional, organism-based; settings: not given

Compound	inhibition
O=C(Cn1c(=O)ccn(CCCCCOc2ccc(Br)cc2)c1=O)Nc1ccccc1	inactive
O=C(Cn1c(=O)ccn(CCCCCCc2ccccc2)c1=O)Nc1ccc(Oc2ccccc2)cc1	inactive
O=C(Cn1c(=O)ccn(CCCCCOc2ccc(Br)cc2)c1=O)Nc1ccc(OCc2ccccc2)cc1	inactive

tested on: not listed separately; assay: Cytotoxicity against human cytomegalovirus infected HEL cells assessed as alteration of cell morphology incubated for 3 days by microscopy; format: cell-based; settings: HEL cells infected with human cytomegalovirus
Method in brief: (§1)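 Cytotoxicity was given as the minimum cytotoxic concentration (MCC): the compound concentration causing a microscopically detectable change in HEL cell morphology.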

Compound	MCC at 72 h
Nc1ccn(C[C@@H](CO)OCP(=O)(O)O)c(=O)n1 [CIDOFOVIR]	> 300 µM
Nc1nc(O)c2ncn(COC(CO)CO)c2n1 [GANCICLOVIR]	> 350 µM
O=C(Cn1c(=O)ccn(CCCCCOc2ccc(Br)cc2)c1=O)Nc1ccccc1	20 µM
O=C(Cn1c(=O)ccn(CCCCCCc2ccccc2)c1=O)Nc1ccc(Oc2ccccc2)cc1	100 µM
O=C(Cn1c(=O)ccn(CCCCCOc2ccc(Br)cc2)c1=O)Nc1ccc(OCc2ccccc2)cc1	≥ 20 µM

tested on: Human alphaherpesvirus 2; assay: Antiviral activity against HSV2 Lyons; format: functional, organism-based; settings: not given
Method in brief: (§2)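 Confluent cell monolayers in 96-well plates were inoculated with 100 CCID50 of virus together with varying compound concentrations. Cytopathicity was scored once it reached completion in untreated infected controls.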

Compound	inhibition
O=C(Cn1c(=O)ccn(CCCCCOc2ccc(Br)cc2)c1=O)Nc1ccccc1	inactive
O=C(Cn1c(=O)ccn(CCCCCCc2ccccc2)c1=O)Nc1ccc(Oc2ccccc2)cc1	inactive
O=C(Cn1c(=O)ccn(CCCCCOc2ccc(Br)cc2)c1=O)Nc1ccc(OCc2ccccc2)cc1	inactive

tested on: Influenza B virus; assay: Antiviral activity against Influenza B virus; format: functional, organism-based; settings: not given
Method in brief: (§3)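 Confluent cell monolayers (HEL, Vero, HeLa or MDCK) in 96-well plates were infected with 100 CCID50 of virus in the presence of varying compound concentrations. Cytopathicity was scored once it reached completion in untreated infected controls.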

Compound	inhibition
O=C(Cn1c(=O)ccn(CCCCCOc2ccc(Br)cc2)c1=O)Nc1ccccc1	inactive
O=C(Cn1c(=O)ccn(CCCCCCc2ccccc2)c1=O)Nc1ccc(Oc2ccccc2)cc1	inactive
O=C(Cn1c(=O)ccn(CCCCCOc2ccc(Br)cc2)c1=O)Nc1ccc(OCc2ccccc2)cc1	inactive

tested on: Influenza A virus H3N2; assay: Antiviral activity against Influenza A virus H3N2; format: functional, organism-based; settings: not given; method in brief: as §3

Compound	inhibition
O=C(Cn1c(=O)ccn(CCCCCOc2ccc(Br)cc2)c1=O)Nc1ccccc1	inactive
O=C(Cn1c(=O)ccn(CCCCCCc2ccccc2)c1=O)Nc1ccc(Oc2ccccc2)cc1	inactive
O=C(Cn1c(=O)ccn(CCCCCOc2ccc(Br)cc2)c1=O)Nc1ccc(OCc2ccccc2)cc1	inactive

tested on: Human immunodeficiency virus 1; assay: Antiviral activity against HIV1 3B infected in human CEM cells assessed as reduction in virus- induced cytopathicity incubated for 4 to 5 days by microscopy based virus syncytium formation assay; format: functional, organism-based; settings: CCRF-CEM
Method in brief: (§4)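 CEM cells at ~3 × 10^5 cells/mL, infected with 100 CCID50 of HIV per mL in the presence of compound dilutions. Incubated 4–5 days at 37 °C in humidified CO2. Syncytium (giant cell) formation scored by microscopy.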

Compound	inhibition
O=C(Cn1c(=O)ccn(CCCCCOc2ccc(Br)cc2)c1=O)Nc1ccccc1	inactive
O=C(Cn1c(=O)ccn(CCCCCCc2ccccc2)c1=O)Nc1ccc(Oc2ccccc2)cc1	inactive
O=C(Cn1c(=O)ccn(CCCCCOc2ccc(Br)cc2)c1=O)Nc1ccc(OCc2ccccc2)cc1	inactive

tested on: Punta Toro virus; assay: Antiviral activity against Punta Toro virus; format: functional, organism-based; settings: not given

Compound	inhibition
O=C(Cn1c(=O)ccn(CCCCCOc2ccc(Br)cc2)c1=O)Nc1ccccc1	inactive
O=C(Cn1c(=O)ccn(CCCCCCc2ccccc2)c1=O)Nc1ccc(Oc2ccccc2)cc1	inactive
O=C(Cn1c(=O)ccn(CCCCCOc2ccc(Br)cc2)c1=O)Nc1ccc(OCc2ccccc2)cc1	inactive

tested on: Human immunodeficiency virus 2; assay: Antiviral activity against HIV2 ROD infected in human CEM cells assessed as reduction in virus- induced cytopathicity incubated for 4 to 5 days by microscopy based virus syncytium formation assay; format: functional, organism-based; settings: ISOLATE ROD, CCRF-CEM; method in brief: as §4

Compound	inhibition
O=C(Cn1c(=O)ccn(CCCCCOc2ccc(Br)cc2)c1=O)Nc1ccccc1	inactive
O=C(Cn1c(=O)ccn(CCCCCCc2ccccc2)c1=O)Nc1ccc(Oc2ccccc2)cc1	inactive
O=C(Cn1c(=O)ccn(CCCCCOc2ccc(Br)cc2)c1=O)Nc1ccc(OCc2ccccc2)cc1	inactive

tested on: Human respirovirus 3; assay: Antiviral activity against Parainfluenza 3 virus; format: functional, organism-based; settings: not given

Compound	inhibition
O=C(Cn1c(=O)ccn(CCCCCOc2ccc(Br)cc2)c1=O)Nc1ccccc1	inactive
O=C(Cn1c(=O)ccn(CCCCCCc2ccccc2)c1=O)Nc1ccc(Oc2ccccc2)cc1	inactive
O=C(Cn1c(=O)ccn(CCCCCOc2ccc(Br)cc2)c1=O)Nc1ccc(OCc2ccccc2)cc1	inactive

tested on: Influenza A virus; assay: Antiviral activity against Influenza A virus H1N1; format: functional, organism-based; settings: not given; method in brief: as §3

Compound	inhibition
O=C(Cn1c(=O)ccn(CCCCCOc2ccc(Br)cc2)c1=O)Nc1ccccc1	inactive
O=C(Cn1c(=O)ccn(CCCCCCc2ccccc2)c1=O)Nc1ccc(Oc2ccccc2)cc1	inactive
O=C(Cn1c(=O)ccn(CCCCCOc2ccc(Br)cc2)c1=O)Nc1ccc(OCc2ccccc2)cc1	inactive

tested on: not listed separately; assay: Cytotoxicity against Varicella zoster virus infected HEL cells assessed as alteration of cell morphology incubated for 3 days by microscopy; format: cell-based; settings: human, HEL cells infected with Varicella zoster virus; method in brief: as §1

Compound	MCC at 72 h
O=C(Cn1c(=O)ccn(CCCCCOc2ccc(Br)cc2)c1=O)Nc1ccccc1	≥ 20 µM
O=C(Cn1c(=O)ccn(CCCCCCc2ccccc2)c1=O)Nc1ccc(Oc2ccccc2)cc1	> 100 µM
O=C(Cn1c(=O)ccn(CCCCCOc2ccc(Br)cc2)c1=O)Nc1ccc(OCc2ccccc2)cc1	≥ 20 µM

tested on: Human alphaherpesvirus 1; assay: Antiviral activity against HSV1 KOS; format: functional, organism-based; settings: not given; method in brief: as §2

Compound	inhibition
O=C(Cn1c(=O)ccn(CCCCCOc2ccc(Br)cc2)c1=O)Nc1ccccc1	inactive
O=C(Cn1c(=O)ccn(CCCCCCc2ccccc2)c1=O)Nc1ccc(Oc2ccccc2)cc1	inactive
O=C(Cn1c(=O)ccn(CCCCCOc2ccc(Br)cc2)c1=O)Nc1ccc(OCc2ccccc2)cc1	inactive

tested on: Human betaherpesvirus 5; assay: Antiviral activity against human cytomegalovirus AD169 infected in HEL cells assessed as reduction in viral plaque formation; format: functional, organism-based; settings: Human betaherpesvirus 5, AD169, HEL
Method in brief: (§5)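 Confluent HEL fibroblasts were infected with 100 PFU of HCMV in the presence of varying compound concentrations. Plaques were counted once plaque formation was complete in untreated infected controls.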

Compound	EC50
O=C(Cn1c(=O)ccn(CCCCCOc2ccc(Br)cc2)c1=O)Nc1ccccc1	> 4 µM
O=C(Cn1c(=O)ccn(CCCCCCc2ccccc2)c1=O)Nc1ccc(Oc2ccccc2)cc1	> 20 µM
O=C(Cn1c(=O)ccn(CCCCCOc2ccc(Br)cc2)c1=O)Nc1ccc(OCc2ccccc2)cc1	> 20 µM

tested on: Human herpesvirus 2 strain G; assay: Antiviral activity against HSV2 G Lyons; format: functional, organism-based; settings: not given

Compound	inhibition
O=C(Cn1c(=O)ccn(CCCCCOc2ccc(Br)cc2)c1=O)Nc1ccccc1	inactive
O=C(Cn1c(=O)ccn(CCCCCCc2ccccc2)c1=O)Nc1ccc(Oc2ccccc2)cc1	inactive
O=C(Cn1c(=O)ccn(CCCCCOc2ccc(Br)cc2)c1=O)Nc1ccc(OCc2ccccc2)cc1	inactive

tested on: HEL; assay: Cytotoxicity against human cytomegalovirus infected HEL cells assessed as cell growth inhibition incubated for 3 days by coulter counter method; format: cell-based; settings: 72 h
Method in brief: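 HEL cells were seeded at 5 × 10^3 cells/well and left to adhere and proliferate for 24 h, then compound-containing medium was added. After 3 days at 37 °C, cells were counted with a Coulter counter.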

Compound	CC50
Nc1ccn(C[C@@H](CO)OCP(=O)(O)O)c(=O)n1 [CIDOFOVIR]	≥ 208 µM
Nc1nc(O)c2ncn(COC(CO)CO)c2n1 [GANCICLOVIR]	≥ 319 µM

tested on: Mammalian orthoreovirus 1; assay: Antiviral activity against Reovirus 1; format: functional; settings: not given

Compound	inhibition
O=C(Cn1c(=O)ccn(CCCCCOc2ccc(Br)cc2)c1=O)Nc1ccccc1	inactive
O=C(Cn1c(=O)ccn(CCCCCCc2ccccc2)c1=O)Nc1ccc(Oc2ccccc2)cc1	inactive
O=C(Cn1c(=O)ccn(CCCCCOc2ccc(Br)cc2)c1=O)Nc1ccc(OCc2ccccc2)cc1	inactive

tested on: Vaccinia virus; assay: Antiviral activity against Vaccinia virus Lederle; format: functional, organism-based; settings: Orthopoxvirus vaccinia; method in brief: as §3

Compound	inhibition
O=C(Cn1c(=O)ccn(CCCCCOc2ccc(Br)cc2)c1=O)Nc1ccccc1	inactive
O=C(Cn1c(=O)ccn(CCCCCCc2ccccc2)c1=O)Nc1ccc(Oc2ccccc2)cc1	inactive
O=C(Cn1c(=O)ccn(CCCCCOc2ccc(Br)cc2)c1=O)Nc1ccc(OCc2ccccc2)cc1	inactive

tested on: Human betaherpesvirus 5; assay: Antiviral activity against human cytomegalovirus Davis infected in HEL cells assessed as reduction in viral plaque formation; format: functional, organism-based; settings: Human betaherpesvirus 5, Davis; method in brief: as §5

Compound	EC50
Nc1ccn(C[C@@H](CO)OCP(=O)(O)O)c(=O)n1 [CIDOFOVIR]	0.84 µM
O=C(Cn1c(=O)ccn(CCCCCOc2ccc(Br)cc2)c1=O)Nc1ccccc1	> 4 µM
O=C(Cn1c(=O)ccn(CCCCCCc2ccccc2)c1=O)Nc1ccc(Oc2ccccc2)cc1	> 20 µM
O=C(Cn1c(=O)ccn(CCCCCOc2ccc(Br)cc2)c1=O)Nc1ccc(OCc2ccccc2)cc1	4 µM

tested on: Vesicular stomatitis virus; assay: Antiviral activity against Vesicular stomatitis virus; format: functional, organism-based; settings: not given; method in brief: as §3

Compound	inhibition
O=C(Cn1c(=O)ccn(CCCCCOc2ccc(Br)cc2)c1=O)Nc1ccccc1	inactive
O=C(Cn1c(=O)ccn(CCCCCCc2ccccc2)c1=O)Nc1ccc(Oc2ccccc2)cc1	inactive
O=C(Cn1c(=O)ccn(CCCCCOc2ccc(Br)cc2)c1=O)Nc1ccc(OCc2ccccc2)cc1	inactive

tested on: Sindbis virus; assay: Antiviral activity against Sindbis virus; format: functional, organism-based; settings: not given

Compound	inhibition
O=C(Cn1c(=O)ccn(CCCCCOc2ccc(Br)cc2)c1=O)Nc1ccccc1	inactive
O=C(Cn1c(=O)ccn(CCCCCCc2ccccc2)c1=O)Nc1ccc(Oc2ccccc2)cc1	inactive
O=C(Cn1c(=O)ccn(CCCCCOc2ccc(Br)cc2)c1=O)Nc1ccc(OCc2ccccc2)cc1	inactive
